Test results published in ChEMBL document CHEMBL3351850, “Synthesis and anti-biofilm activities of dihydro-pyrrol-2-one derivatives on Pseudomonas aeruginosa” (Bioorg Med Chem Lett, 2015).
Converted amounts (≈) assume the structure as drawn.

Assays:
[1] = tested on: Pseudomonas aeruginosa; assay: Antibacterial activity against Pseudomonas aeruginosa assessed as growth inhibition at 50 ug/ml after 24 hrs by microplate reader analysis; assay type: functional; details: read-out: GI
[2] = tested on: Pseudomonas aeruginosa; assay: Antibiofilm activity against Pseudomonas aeruginosa at 50 ug/ml after 24 hrs by microplate reader analysis; assay type: functional
[3] = tested on: Pseudomonas aeruginosa; assay: Antibiofilm activity against Pseudomonas aeruginosa after 24 hrs by microplate reader analysis; assay type: functional, organism-based
Method in brief: (§1)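 IC50 for growth and biofilm formation found by serial dilution to the concentration giving 50% inhibition.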

[4] = tested on: Pseudomonas aeruginosa; assay: Reduction of extracellular DNA in Pseudomonas aeruginosa biofilm after 48 hrs by UV-spectrophotometry; assay type: functional, organism-based
Method in brief: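 eDNA measured as the change in absorbance of biofilm lysate at 260 nm versus untreated controls; mean ± standard deviation.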

[5] = tested on: Pseudomonas aeruginosa; assay: Antibacterial activity against Pseudomonas aeruginosa assessed as growth inhibition after 24 hrs by microplate reader analysis; assay type: functional, organism-based; method in brief: as §1
[6] = tested on: Pseudomonas aeruginosa; assay: Inhibition of MDH in Pseudomonas aeruginosa biofilm after 48 hrs by UV-spectrophotometry
Method in brief: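 MDH in biofilm read as the change in absorbance of the reaction mixture at 340 nm, relative to untreated controls; mean ± standard deviation.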

**Q.** How did the inhibition of growth at 50 µg/mL [1] turn out when CCOC(=O)C1=C(Nc2ccc(C)cc2)C(=O)N(c2ccc(C)cc2)C1C(=O)OCC (stereo not drawn) was run?
**A.** Its inhibition of growth at 50 µg/mL is 34%.

**Q.** And the inhibition at 50 µg/mL [2]?
**A.** The inhibition at 50 µg/mL was 13.6%.

**Q.** What does the source list for CCOC(=O)C1=C(NC2CC2)C(=O)N(C2CC2)C1C(=O)OCC (stereo not drawn)?
**A.** inhibition of growth at 50 µg/mL [1]: 26.6%; inhibition at 50 µg/mL [2]: 11.8%

**Q.** For CCOC(=O)C1=C(Nc2cccc(Cl)c2)C(=O)N(c2cccc(Cl)c2)C1C(=O)OCC (stereo not drawn), which IC50 [3] is on record?
**A.** Its IC50 is 28.8 µg/mL (≈ 62.2 µM).

**Q.** What about the inhibition of growth at 50 µg/mL [1] of the same molecule?
**A.** The inhibition of growth at 50 µg/mL was 83%.

**Q.** And the Activity [4]?
**A.** The Activity was “Dose-dependent effect”.

**Q.** And the IC50 [5]?
**A.** The IC50 was 27.8 µg/mL (≈ 60 µM).

**Q.** What about the inhibition at 50 µg/mL [2] of the same molecule?
**A.** Its inhibition at 50 µg/mL is 70.2%.

**Q.** And the inhibition [6]?
**A.** Its inhibition is “Dose-dependent effect”.

**Q.** With CCOC(=O)C1=C(Nc2ccc(CC)cc2)C(=O)N(c2ccc(CC)cc2)C1C(=O)OCC (stereo not drawn) as the molecule, how does the IC50 [3] read?
**A.** Its IC50 is 47.4 µg/mL (≈ 105 µM).

**Q.** What about the inhibition of growth at 50 µg/mL [1] of the same molecule?
**A.** The inhibition of growth at 50 µg/mL was 65.8%.

**Q.** What about the Activity [4] of the same molecule?
**A.** Its Activity is “Dose-dependent effect”.

**Q.** What about the IC50 [5] of the same molecule?
**A.** The IC50 was 42.2 µg/mL (≈ 93.7 µM).

**Q.** And the inhibition at 50 µg/mL [2]?
**A.** Its inhibition at 50 µg/mL is 53.2%.

**Q.** What about the inhibition [6] of the same molecule?
**A.** The inhibition was “Dose-dependent effect”.

**Q.** Which results are given for CCOC(=O)C1=C(Nc2cccc(C)c2)C(=O)N(c2cccc(C)c2)C1C(=O)OCC (stereo not drawn)?
**A.** inhibition of growth at 50 µg/mL [1]: 55.5%; IC50 [5]: 48.4 µg/mL (≈ 115 µM); inhibition at 50 µg/mL [2]: 29.3%

**Q.** How did the IC50 [3] turn out when CCOC(=O)C1=C(Nc2ccc(OCC)cc2)C(=O)N(c2ccc(OCC)cc2)C1C(=O)OCC (stereo not drawn) was run?
**A.** Its IC50 is 48.4 µg/mL (≈ 100 µM).

**Q.** And the inhibition of growth at 50 µg/mL [1]?
**A.** The inhibition of growth at 50 µg/mL was 63.1%.

**Q.** What about the Activity [4] of the same molecule?
**A.** Its Activity is “Dose-dependent effect”.

**Q.** What about the IC50 [5] of the same molecule?
**A.** Its IC50 is 46.6 µg/mL (≈ 96.6 µM).

**Q.** And the inhibition at 50 µg/mL [2]?
**A.** The inhibition at 50 µg/mL was 53.8%.

**Q.** What about the inhibition [6] of the same molecule?
**A.** Its inhibition is “Dose-dependent effect”.

**Q.** What does the source list for CCOC(=O)C1=C(Nc2ccc(Br)cc2)C(=O)N(c2ccc(Br)cc2)C1C(=O)OCC (stereo not drawn)?
**A.** IC50 [3]: 39 µg/mL (≈ 70.6 µM); inhibition of growth at 50 µg/mL [1]: 76.8%; Activity [4]: Dose-dependent effect; IC50 [5]: 38.4 µg/mL (≈ 69.5 µM); inhibition at 50 µg/mL [2]: 65.4%; inhibition [6]: Dose-dependent effect

**Q.** Which inhibition of growth at 50 µg/mL [1] does the source give for CC[C@H]1OC(=O)[C@H](C)[C@@H](O[C@H]2C[C@@](C)(OC)[C@@H](O)[C@H](C)O2)[C@H](C)[C@@H](O[C@@H]2O[C@H](C)C[C@H](N(C)C)[C@H]2O)[C@](C)(O)C[C@@H](C)C(=O)[C@H](C)[C@@H](O)[C@]1(C)O [ERYTHROMYCIN] here?
**A.** The inhibition of growth at 50 µg/mL was 67.6%.

**Q.** What about the Activity [4] of the same molecule?
**A.** Its Activity is “Dose-dependent effect”.

**Q.** What about the IC50 [5] of the same molecule?
**A.** Its IC50 is 33.2 µg/mL (≈ 45.2 µM).

**Q.** What about the inhibition at 50 µg/mL [2] of the same molecule?
**A.** Its inhibition at 50 µg/mL is 45.7%.

**Q.** What about the inhibition [6] of the same molecule?
**A.** Its inhibition is “Dose-dependent effect”.

**Q.** What does the source list for CCOC(=O)C1=C(Nc2ccc(Cl)cc2)C(=O)N(c2ccc(Cl)cc2)C1C(=O)OCC (stereo not drawn)?
**A.** inhibition of growth at 50 µg/mL [1]: 68.6%; IC50 [5]: 41.6 µg/mL (≈ 89.8 µM); inhibition at 50 µg/mL [2]: 20.7%

**Q.** How did the inhibition of growth at 50 µg/mL [1] turn out when CCOC(=O)C1=C(Nc2cc(C)cc(C)c2)C(=O)N(c2cc(C)cc(C)c2)C1C(=O)OCC (stereo not drawn) was run?
**A.** The inhibition of growth at 50 µg/mL was 32.5%.

**Q.** What about the inhibition at 50 µg/mL [2] of the same molecule?
**A.** Its inhibition at 50 µg/mL is 28.9%.

**Q.** Which IC50 [3] does the source give for CCOC(=O)C1=C(Nc2ccc(OC)cc2)C(=O)N(c2ccc(OC)cc2)C1C(=O)OCC (stereo not drawn) here?
**A.** Its IC50 is 40.2 µg/mL (≈ 88.5 µM).

**Q.** What about the inhibition of growth at 50 µg/mL [1] of the same molecule?
**A.** Its inhibition of growth at 50 µg/mL is 80.8%.

**Q.** And the Activity [4]?
**A.** The Activity was “Dose-dependent effect”.

**Q.** What about the IC50 [5] of the same molecule?
**A.** The IC50 was 34.2 µg/mL (≈ 75.3 µM).

**Q.** And the inhibition at 50 µg/mL [2]?
**A.** Its inhibition at 50 µg/mL is 61.4%.

**Q.** And the inhibition [6]?
**A.** The inhibition was “Dose-dependent effect”.

**Q.** For CCOC(=O)C1=C(Nc2cccc(C(=O)OCC)c2)C(=O)N(c2cccc(C(=O)OCC)c2)C1C(=O)OCC (stereo not drawn), which inhibition of growth at 50 µg/mL [1] is on record?
**A.** Its inhibition of growth at 50 µg/mL is 15.4%.

**Q.** What about the inhibition at 50 µg/mL [2] of the same molecule?
**A.** The inhibition at 50 µg/mL was 42%.

**Q.** CCOC(=O)C1=C(Nc2ccc(C(=O)OCC)cc2)C(=O)N(c2ccc(C(=O)OCC)cc2)C1C(=O)OCC (stereo not drawn) was tested. Which inhibition of growth at 50 µg/mL [1] did it give?
**A.** The inhibition of growth at 50 µg/mL was 44.7%.

**Q.** What about the inhibition at 50 µg/mL [2] of the same molecule?
**A.** The inhibition at 50 µg/mL was 37.8%.

**Q.** For CCOC(=O)C1=C(NC2CCC2)C(=O)N(C2CCC2)C1C(=O)OCC (stereo not drawn), which inhibition of growth at 50 µg/mL [1] is on record?
**A.** Its inhibition of growth at 50 µg/mL is 40.9%.

**Q.** What about the inhibition at 50 µg/mL [2] of the same molecule?
**A.** The inhibition at 50 µg/mL was 41.3%.

**Q.** With CCOC(=O)C1=C(Nc2ccccc2)C(=O)N(c2ccccc2)C1C(=O)OCC (stereo not drawn) as the molecule, how does the inhibition of growth at 50 µg/mL [1] read?
**A.** The inhibition of growth at 50 µg/mL was 50.4%.

**Q.** What about the IC50 [5] of the same molecule?
**A.** The IC50 was 50 µg/mL (≈ 127 µM).

**Q.** And the inhibition at 50 µg/mL [2]?
**A.** The inhibition at 50 µg/mL was 35.5%.

**Q.** How did the inhibition of growth at 50 µg/mL [1] turn out when CCOC(=O)C1=C(Nc2cccc(F)c2)C(=O)N(c2cccc(F)c2)C1C(=O)OCC (stereo not drawn) was run?
**A.** Its inhibition of growth at 50 µg/mL is 20.3%.

**Q.** What about the inhibition at 50 µg/mL [2] of the same molecule?
**A.** Its inhibition at 50 µg/mL is 27.5%.
